CHRM5 PAM = positive allosteric modulators of human muscarinic M5 receptor; AID 624038; activation, % at 3 µM; P08912; CHO-K1 hM5, Fluo-8 calcium, ACh EC20 PAM; 0% = ACh EC20, 100% = ACh EC100; 360,000 compounds, 0.3% hits;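 active means activation above the run cutoff, the mean activation of all test compounds plus 3 SD, cut at about 18% in these data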
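Assay system – human M5 receptor in CHO-K1 cells · Read-out – % activation, ACh-normalized · Technique – Fluo-8 calcium fluorescence · Dosing – single-point, 3 µM nominal · Incubation – Fluo-8 loading 80 min at 37 °C plus 30 min room temperature · Repeats – singlicate, one well per test compound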
CHRM5 agonist = CHRM5 agonism in calcium assay; CHO-K1 hM5 cells, Fluo-8 calcium fluorescence; 0% DMSO wells, 100% maximal acetylcholine response; activation, % at 3 µM; 360,000 compounds, 0.19% hits; AID 624037;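 active means activation above the run's mean over test compounds plus 3 SD, cut at about 23% in these data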;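 further: signal is peak over basal fluorescence ratio across the kinetic read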
CHRM5 antagonist = antagonists of human muscarinic M5 receptor (CHRM5) | P08912 | CHO-hM5 cells, Fluo-8 calcium fluorescence, ACh EC80 | inhibition, % at 3 µM | 360,000 compounds, 0.59% hits | AID 624040;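 active means inhibition above a per-plate cutoff, the mean of that plate's test compounds plus 3 SD, cut at about 27% in these data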;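 further: 0% = acetylcholine EC80 with DMSO and 100% = DMSO without agonist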
M4 ag = CHRM4 agonism in calcium assay; P08173; CHO-K1 hM4/Gqi5, Fluo-8 calcium fluorescence; vehicle 0%, full acetylcholine response 100%; activation, % at 3 µM; 360,000 compounds, 0.14% hits; AID 624127;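 active means activation above the run mean over all test wells plus 3 SD, cut at about 32% in these data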;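 further: peak over basal fluorescence ratio per well then scaled between controls; 0% = DMSO wells and 100% = acetylcholine at EC100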
Target sequence (P08173 whole entry, looked up): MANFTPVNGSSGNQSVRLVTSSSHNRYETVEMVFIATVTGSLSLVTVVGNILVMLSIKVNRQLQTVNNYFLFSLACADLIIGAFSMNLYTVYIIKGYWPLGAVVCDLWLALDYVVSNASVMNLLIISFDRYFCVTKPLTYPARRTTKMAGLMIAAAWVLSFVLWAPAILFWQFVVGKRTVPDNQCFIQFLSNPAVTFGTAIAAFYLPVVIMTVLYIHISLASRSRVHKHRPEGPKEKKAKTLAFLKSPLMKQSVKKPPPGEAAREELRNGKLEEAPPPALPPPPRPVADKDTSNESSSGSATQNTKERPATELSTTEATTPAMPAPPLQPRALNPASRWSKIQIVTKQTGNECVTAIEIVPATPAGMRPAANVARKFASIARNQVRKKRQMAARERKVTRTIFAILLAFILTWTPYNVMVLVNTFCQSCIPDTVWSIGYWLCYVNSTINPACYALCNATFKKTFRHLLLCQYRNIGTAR
CHRM4 PAM = positive allosteric modulators of human muscarinic M4 receptor; AID 624126; CHO-K1 hM4/Gqi5, Fluo-8 calcium fluorescence, ACh EC20; 0% = ACh EC20, 100% = maximal ACh; activation, % at 3 µM; P08173; 360,000 compounds, 0.4% hits;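 active means activation above its plate's cutoff, the mean activation of sample wells plus 3 SD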
CHRM4 antagonist = antagonists of human muscarinic M4 receptor (CHRM4); CHO-hM4 cells, ACh EC80, Fluo-8 calcium fluorescence; inhibition, % at 3 µM; 360,000 compounds, 0.73% hits; AID 624125;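 active means inhibition above its plate's cutoff, the mean inhibition of sample wells plus 3 SD, cut at about 27% in these data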;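 further: 0% = acetylcholine EC80 with DMSO and 100% = DMSO without agonist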
Active calls of the source: *. This is a sample that favours compounds with a hit; in the whole collection about 1.9% have one here.

SMILES	CHRM5 PAM	CHRM5 agonist	CHRM5 antagonist	M4 ag	CHRM4 PAM	CHRM4 antagonist
Cc1ccc(C(=O)Sc2cccccc2=O)cc1	-7	3	42*	8	-8	57*
CC(=O)NC(=O)NC1OC(=O)C(Cl)=C1Cl (stereo unspecified)	0	-3	1	1	17*	-15
CCNC(=O)C1(C)CCN1Cc1cc(-c2ccccc2)n(C)n1 (stereo unspecified)	1	0	0	1	3	-4
C[C@]12c3[nH]c4ccc(Cl)cc4c3CCN1C(=O)[C@@H](CC(=O)NCc1ccco1)C[C@@H]2C(=O)N1CCCCC1	-5	6	-1	2	-4	-9
O=C(NCC(c1ccco1)N1CCCC1)c1ccc(S(=O)(=O)Nc2ccc(F)cc2)cc1 (stereo unspecified)	-14	-2	8	11	-6	6
O=C(O)c1ccc(N2C(=O)CSC2=S)cc1	-4	0	13	7	-4	-12
O=C1CCCN1CCCNc1nc(NCc2cccs2)nc2ccsc12	-19	41*	22	96*	-15	53*
Cc1ccccc1-c1noc(N)c1C#N	25*	-2	-8	1	43*	-9
CSc1ncc(CN2CCN(C3CCCC3)C(CCO)C2)cn1 (stereo unspecified)	1	-10	3	0	-41	42*
COc1ccc(C(C)=O)cc1COC(=O)CSCC(=O)Nc1ccc(C)cc1	-3	-1	2	1	-4	26*
O=C(NNC(=O)c1cc(-c2cccnc2)nc2ccccc12)Nc1ccc(Cl)cc1	-34	6	38*	22	-25	30*
Cc1ccc(N2C(=O)c3ccccc3NC2c2ccccc2O)cc1 (stereo unspecified)	-8	-8	17	1	-17	45*
S=c1c2c(nc3nc[nH]n13)CCC2	18*	9	-10	1	-1	3
CCN(CC)S(=O)(=O)c1ccc(N2CCOCC2)c(NC(=O)c2cccc3ccccc23)c1	-13	2	14	14	-24	30*
Cc1cc(C(=O)CN2C(=O)NC(C)(c3cc(F)ccc3F)C2=O)c(C)n1C1CC1 (stereo unspecified)	-7	4	5	4	-6	8
Cc1sc2nc(CN3CCCC3)nc(N3CCN(C(=O)c4ccco4)CC3)c2c1C	9	-4	-4	2	-6	0
CCN1C(=O)CC2CCCC1C2 (stereo unspecified)	4	1	6	1	7	-5
CC(=O)Nc1ccc(-c2csc(Nc3cc(C)ccn3)n2)cc1	-1	4	-6	7	2	2
COc1cc(/C=C2/SC(=S)N(c3c(C)n(C)n(-c4ccccc4)c3=O)C2=O)ccc1O	-16	29*	18	9	-6	8
CCN(c1ccccc1)S(=O)(=O)c1ccc(Cl)c(C(=O)OCC(=O)c2[nH]c(C)c(C(C)=O)c2C)c1	-17	-4	16	5	-37	28*
N#C/C(=C\Nc1ccc2cn[nH]c2c1)c1nc(-c2ccccc2)cs1	-3	1	4	1	3	-3
CCOc1ccc(/C=C2/SC(=S)N(C(C(=O)O)c3ccccc3)C2=O)cc1OCC (stereo unspecified)	4	-2	-5	0	4	0
NC(=Nc1ccccc1)Nc1ccccc1	-23	41*	1	124*	-19	60*
CCOc1ccc(S(=O)(=O)Nc2cccc(C(=O)NCC(c3ccccc3)N(C)C)c2)cc1 (stereo unspecified)	-14	-3	11	16	5	-12
O=C1CN(C(=O)CNCc2ccccc2)c2ccccc2N1	-1	-5	-3	1	20	-5
SMILES	CHRM5 PAM	CHRM5 agonist	CHRM5 antagonist	M4 ag	CHRM4 PAM	CHRM4 antagonist
CC(C)C[C@H]1CNC(=S)N1CC1CCN(CC2CCC(C(C)(C)C)CC2)CC1 (stereo partly specified)	-20	-3	35*	4	-17	50*
c1ccc(OCc2noc(CN3CC[C@@H]4CCCC[C@H]4C3)n2)cc1	22*	10	7	2	5	0
COc1ccc(CSc2nnc3[nH]c(=O)cc(N)n23)cc1	-13	-7	35*	1	20	-8
CNC(=O)c1cc2cccc(OC)c2oc1=O	2	1	0	1	6	-6
CCCCNC(=O)COCc1cc(-c2ccc3c(c2)OCO3)on1	-6	-1	8	6	15*	-5
C[C@@H]1CC[C@]2(O[C@H](CCO)C[C@@H](O)[C@@H]2O)O1	25*	4	-2	-1	14	-2
CC(=O)Nc1ccc(C=NNc2ccc(S(=O)(=O)Nc3ccccc3C(=O)O)cc2[N+](=O)[O-])cc1	-8	2	11	0	4	-10
COc1cccc(CNCc2ccc(OC)c3ccccc23)c1OC	-18	9	31*	37*	-17	17
O=c1c(/C=N\NS(=O)(=O)c2ccccc2)coc2ccc(Cl)cc12	-11	-5	35*	11	-7	0
CC(=O)N1c2ccccc2Sc2ccccc21	-9	-19	17	-1	-10	10
C=CCn1c(=O)c(C(=O)Nc2ccccc2C)c(O)c2ccccc21	27*	8	-17	0	-4	-16
Cc1cc(NC(=O)Nc2ccccc2F)ccc1Br	-18	0	37*	13	-16	13
CS(=O)Cc1cc(Sc2ccccc2)nc(-c2ccncc2)n1 (stereo unspecified)	-6	-2	-1	1	0	-3
CCc1ccc2oc(C(=O)NCCc3ccc(S(N)(=O)=O)cc3)cc(=O)c2c1	1	-4	4	1	0	7
O=C(OCC(=O)N(C1CCCCC1)C1CCCCC1)c1ccc(Cl)nc1	6	4	-13	1	20	-7
COc1ccc(CCn2c(NN=C3CCCCC3)nc3c2c(=O)[nH]c(=O)n3C)cc1	5	1	6	0	14*	2
CCOc1ccc(S(=O)(=O)N2CCC(C(=O)N3CCCCCC3)CC2)cc1C	50*	15	-15	4	3	-8
COc1ccc2[nH]cc(CCNS(=O)(=O)c3ccc(F)cc3)c2c1	-5	-2	9	2	-13	9

Compound activity deposited in PubChem by The Scripps Research Institute Molecular Screening Center.
